For 48 molecules, Kd results are on record in ChEMBL document CHEMBL4359913, “Identification and characterization of benzo[d]oxazol-2(3H)-one derivatives as the first potent and selective small-molecule inhibitors of chromodomain protein CDYL” (Eur J Med Chem, 2019).

The target of assay [1] is T1, Chromodomain Y-like protein (Homo sapiens, UniProt Q9Y232).
T1 sequence (Q9Y232 whole entry): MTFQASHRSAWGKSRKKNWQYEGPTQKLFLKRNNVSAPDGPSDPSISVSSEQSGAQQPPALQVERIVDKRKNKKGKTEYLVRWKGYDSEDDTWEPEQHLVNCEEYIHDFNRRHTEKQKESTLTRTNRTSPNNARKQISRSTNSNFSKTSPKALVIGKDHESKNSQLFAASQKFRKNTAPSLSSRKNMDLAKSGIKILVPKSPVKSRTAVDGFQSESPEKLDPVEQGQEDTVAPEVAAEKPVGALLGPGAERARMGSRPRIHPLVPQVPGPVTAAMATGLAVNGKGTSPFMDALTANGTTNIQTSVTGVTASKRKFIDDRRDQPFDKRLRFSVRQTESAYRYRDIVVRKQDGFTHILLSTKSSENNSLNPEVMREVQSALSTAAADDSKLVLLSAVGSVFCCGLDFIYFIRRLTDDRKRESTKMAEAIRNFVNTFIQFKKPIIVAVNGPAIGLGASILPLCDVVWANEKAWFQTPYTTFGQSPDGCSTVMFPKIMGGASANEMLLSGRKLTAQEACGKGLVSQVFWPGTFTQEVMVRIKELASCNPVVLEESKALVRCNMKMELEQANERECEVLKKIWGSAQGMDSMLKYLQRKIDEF
Description: Binding affinity to recombinant human N-terminal GST-tagged CDYL (1 to 60 residues) expressed in Escherichia coli […] by SPR analysis. The procedure, abridged:
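GST-tagged chromodomain expressed in E. coli BL21 with 0.2 mM IPTG at 28 °C for 6 h. Purified on GSTrap, tag removed with PreScission protease. Amine-coupled to CM5 chip at pH 4.0–4.5 (5000–10000 RU). Compound run as a 1.5- or 2-fold series from 100 µM in PBSP with 5% DMSO, 25 °C, 30 µL/min, 60 s association and 60 s dissociation.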

The target of assay [2] is T2, Testis-specific chromodomain protein Y 1 (Homo sapiens, UniProt Q9Y6F8).
T2 sequence (Q9Y6F8 whole entry): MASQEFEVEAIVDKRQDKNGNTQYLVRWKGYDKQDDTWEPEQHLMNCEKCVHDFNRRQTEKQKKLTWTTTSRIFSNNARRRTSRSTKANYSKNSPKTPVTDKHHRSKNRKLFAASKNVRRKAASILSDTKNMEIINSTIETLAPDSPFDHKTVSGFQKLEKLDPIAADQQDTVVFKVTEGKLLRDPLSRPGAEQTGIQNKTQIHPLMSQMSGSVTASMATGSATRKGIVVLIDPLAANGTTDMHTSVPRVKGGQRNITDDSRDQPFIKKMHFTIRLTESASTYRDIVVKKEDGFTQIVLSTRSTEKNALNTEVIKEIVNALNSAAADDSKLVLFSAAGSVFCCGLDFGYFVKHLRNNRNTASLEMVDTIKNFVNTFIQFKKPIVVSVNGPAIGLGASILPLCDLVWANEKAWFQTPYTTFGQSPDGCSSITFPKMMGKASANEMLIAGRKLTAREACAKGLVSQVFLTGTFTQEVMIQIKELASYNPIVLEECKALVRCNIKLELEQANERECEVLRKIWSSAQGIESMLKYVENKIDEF
Description: Binding affinity to recombinant human N-terminal GST-tagged CDY1 (1 to 65 residues) expressed in Escherichia coli […] by SPR analysis. The procedure, abridged: (§1)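 Chromodomain expressed with N-terminal GST tag in E. coli BL21 (IPTG 0.2 mM at OD600 0.6–0.8, 28 C for 6 h), GSTrap purified, tag cleaved by PreScission protease, amine-coupled to CM5 chip at pH 4.0–4.5 (5000–10000 RU). […] Mean ± SD of at least two replicates, each in duplicate.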

The target in assay [3] is T3, Chromobox protein homolog 7 (Homo sapiens, UniProt O95931).
T3 sequence (O95931 whole entry): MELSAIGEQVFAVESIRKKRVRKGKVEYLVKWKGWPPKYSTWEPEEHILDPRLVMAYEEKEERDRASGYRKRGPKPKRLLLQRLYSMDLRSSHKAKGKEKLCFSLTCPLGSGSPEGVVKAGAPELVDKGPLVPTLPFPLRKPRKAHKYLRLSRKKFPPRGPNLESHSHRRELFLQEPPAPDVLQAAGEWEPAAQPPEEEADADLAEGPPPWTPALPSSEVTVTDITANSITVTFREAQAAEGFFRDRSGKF
Kind of assay: Binding affinity to recombinant human N-terminal GST-tagged CBX7 (1 to 62 residues) expressed in Escherichia coli […] by SPR analysis. The procedure, abridged: as §1
(In general: Surface plasmon resonance follows binding to a sensor surface in real time, without labels.)

Take `O=C(Cn1c(=O)oc2ccc(F)cc21)c1ccc2ccccc2c1`: the Kd in assay [1] stood at 20.1 µM; in assay [2], 210 µM; in assay [3], 40.2 µM.

On to `CCN(CC)CCOC(=O)CCc1cccc2ccccc12`, for which, in assay [1], the Kd stood at 60.8 µM.

`C[C@@H](CN1CCCC1)OC(=O)c1ccc(Cl)cc1Cl`: the Kd in assay [1] was 271 µM.

Take `COc1cccc(C(=O)Cn2cnc3ccccc32)c1`: the Kd in assay [1] was determined as 10.1 µM; in assay [2] it was 4 µM.

In the case of `O=C(Cn1c(=O)oc2ccccc21)N1CCC(N2CCOCC2)CC1`, the Kd in assay [1] was 25.9 µM; in assay [2], 21 µM; in assay [3], 5.6 µM.

As to `CCN(CC)C1CCN(C(=O)Cn2c(=O)oc3ccccc32)CC1`, the dissociation constant (Kd) was 5.8 µM in assay [1] and 46.6 µM in assay [3].

Consider `COc1cccc(C(=O)Cn2c(=O)oc3ccc(OC)cc32)c1`, for which the Kd in assay [1] amounted to 7.7 µM; in assay [2] it was 15.6 µM; in assay [3], 17.2 µM.

Regarding `CN(C)C1CCN(C(=O)Cn2c(=O)oc3ccccc32)CC1`, the Kd is 9.5 µM in assay [1] and 33.6 µM in assay [2].

As to `CN1C(=O)C(O)(CC(=O)c2ccc3ccccc3c2)c2ccccc21` (configuration not stated), the Kd in assay [1] is 19.4 µM; in assay [2], 28.9 µM; in assay [3], 5.1 µM.

With `COc1ccc2oc(=O)n(CC(=O)c3ccc(OC)c(OC)c3)c2c1`, the Kd in assay [1] is 5.5 µM; in assay [2], 11.3 µM; in assay [3] it was 3.9 µM.

Consider `O=C(Cn1c(=O)sc2cc([N+](=O)[O-])ccc21)c1c[nH]c2ccccc12`, for which the Kd in assay [1] was determined as 71.7 µM; in assay [2], 14.4 µM; in assay [3], 8.8 µM.

As for `CCN(CC)C1CCN(C(=O)Cn2c(=O)oc3ccc(F)cc32)CC1`, the Kd in assay [1] amounted to 2.8 µM; in assay [2] it was 4.5 µM; in assay [3], 2.8 µM.

For `O=C(Cn1c(=O)oc2ccc(F)cc21)c1c[nH]c2ccccc12`, the Kd in assay [1] was 5.1 µM; in assay [2] it was 23.7 µM; in assay [3], 9.8 µM.

`COCCCNC(=O)Cc1c(C)c2c(O)cc(C)cc2oc1=O`: the Kd in assay [1] turned out to be 26 µM.

As to `Nc1ccc2c(c1)sc(=O)n2CC(=O)c1c[nH]c2ccccc12`, the Kd in assay [1] was 3.5 µM; in assay [2], 51.1 µM; in assay [3], 6.5 µM.

For `COc1cccc(NC(=O)Cn2c(=O)oc3ccccc32)c1`, the Kd stood at 7.3 µM in assay [1], 1 µM in assay [2] and 14.8 µM in assay [3].

In the case of `CC(C)N1C(=O)[C@@](O)(CC(=O)c2cccc3ccccc23)c2ccccc21`, the Kd in assay [1] stood at 55.3 µM.

For the molecule `O=C(Cn1c(=O)oc2ccccc21)c1cccc2ccccc12`, the Kd in assay [1] turned out to be 3 µM; in assay [2], 6.5 µM; in assay [3], 29.9 µM.

For `O=C(Cn1c(=O)oc2ccccc21)Nc1ccc2ccccc2c1`, the Kd in assay [1] amounted to 18.9 µM; in assay [2], 20.4 µM; in assay [3], 19.6 µM.

On to `O=C(Cn1c(=O)oc2ccccc21)Nc1cccc2ccccc12`, for which the Kd in assay [1] was 29 µM; in assay [2], 0.8 µM; in assay [3] it was above 200 µM.

For `CN1C(=O)C(O)(CC(=O)c2cccc3ccccc23)c2ccccc21` (configuration not stated), the Kd in assay [1] came out at 128 µM; in assay [2], 24.7 µM; in assay [3] it was 2.4 µM.

Turning to `C=CCN1C(=O)C(O)(CC(=O)c2ccc3ccccc3c2)c2ccccc21` (configuration not stated), the Kd in assay [1] turned out to be 31.7 µM; in assay [2], 24.5 µM.

On to `COc1cccc(C(=O)Cn2c(=O)oc3ccc(C#N)cc32)c1`, for which the Kd in assay [2] was 42.1 µM; in assay [3] it was 19.6 µM.

Regarding `CN(C)c1ccc(C(=O)Cn2c(=O)oc3ccc(F)cc32)cc1`, the Kd in assay [1] came out at 90.1 µM; in assay [2], 34.6 µM; in assay [3] it was 78.1 µM.

`O=C(Cn1c(=O)oc2ccccc21)N1CCC(N2CCCCC2)CC1`: the Kd turned out to be 11.8 µM in assay [1], 51.1 µM in assay [2] and 13.5 µM in assay [3].

On to `N#Cc1ccc2oc(=O)n(CC(=O)c3c[nH]c4ccccc34)c2c1`, for which the dissociation constant Kd in assay [1] turned out to be 96.7 µM; in assay [2] it was 4.6 µM; in assay [3], 46.9 µM.

For `CCCN1C(=O)C(O)(CC(=O)c2cc(Br)c(Br)o2)c2cc(Cl)ccc21` (configuration not stated), the Kd in assay [1] was 15.4 µM; in assay [3] it was 16 µM.

For the molecule `O=C(CN1C(=O)COc2ccccc21)c1c[nH]c2ccccc12`, the Kd in assay [1] was 59.8 µM; in assay [2], 109 µM; in assay [3], 37.1 µM.

As to `COc1ccc2oc(=O)n(CC(=O)c3ccc(N(C)C)cc3)c2c1`, the results for the Kd in assay [1], in assay [2] and in assay [3] were 15.5 µM, 2.7 µM and 6.1 µM, respectively.

Take `CCCC(=O)Nc1ccc(Cl)c(NC(=O)COc2ccccc2OC)c1`: the Kd in assay [1] came out at 14.2 µM.

Consider `CCCCN1C(=O)C(O)(CC(=O)c2cccc(OC)c2)c2ccccc21` (configuration not stated), for which the values for the Kd in assay [1], in assay [2] and in assay [3] were 100 µM, 17.2 µM and 8.8 µM, respectively.

Turning to `N#Cc1ccc2oc(=O)n(CC(=O)c3ccc4ccccc4c3)c2c1`, the equilibrium dissociation constant (Kd) in assay [1] amounted to 101 µM; in assay [2] it was 71.5 µM.

Turning to `CN1CCc2c(sc3c2C(=O)N[C@@H](/C=C\c2ccccc2)N3)C1`, the Kd in assay [1] is 55.6 µM.

Consider `COc1cccc(C(=O)CN2C(=O)COc3ccccc32)c1`, for which the Kd in assay [1] was 13 µM; in assay [2] it was 11.3 µM; in assay [3] it was 53 µM.

With `O=C(Cn1c(=O)sc2cc([N+](=O)[O-])ccc21)c1ccc2ccccc2c1`, the dissociation constant Kd came to 26.8 µM in assay [1] and 123 µM in assay [2].

On to `COc1ccc(C(=O)Cn2c(=O)oc3ccccc32)cc1OC`, for which the Kd in assay [1] is 14.6 µM; in assay [2], 23.8 µM; in assay [3], 48.5 µM.

On to `O=C(Cn1c(=O)oc2cc(Br)ccc21)c1ccc2ccccc2c1`, for which the Kd in assay [1] was 29 µM; in assay [2], 1.7 µM; in assay [3] it was 29.7 µM.

With `CCCN1C(=O)C(O)(CC(=O)c2ccc3c(c2)CCCC3)c2ccccc21` (configuration not stated), the values for the Kd in assay [1], in assay [2] and in assay [3] were 50.5 µM, 89.5 µM and 7.2 µM, respectively.

Turning to `COc1ccccc1[C@@H]1NC(=O)c2c(sc3c2CCN(C)C3)N1`, the Kd in assay [1] is 53.2 µM.

With `CCCN1C(=O)C(O)(CC(=O)c2cccc3ccccc23)c2ccccc21` (configuration not stated), the Kd in assay [1] was 23 µM; in assay [2] it was 21.1 µM; in assay [3], 20.4 µM.

`O=C(Cn1c(=O)oc2ccc([N+](=O)[O-])cc21)N1CCC(N2CCCC2)CC1`: the Kd in assay [1] came out at 16.8 µM; in assay [2] it was 55.8 µM.

On to `COc1ccc2oc(=O)n(CC(=O)c3ccc4ccccc4c3)c2c1`, for which the Kd was 1.5 µM in assay [1], 1.5 µM in assay [2] and 59.5 µM in assay [3].

For `O=C(Cn1c(=O)oc2ccc(Br)cc21)c1ccc2ccccc2c1`, the Kd turned out to be 5.8 µM in assay [1], 14.8 µM in assay [2] and 9.5 µM in assay [3].

As for `CN(C)c1ccc(C(=O)Cn2c(=O)oc3ccccc32)cc1`, the Kd in assay [1] stood at 11.9 µM; in assay [3], 36.5 µM.

As to `COc1cccc(C(=O)Cn2c(=O)oc3ccc(F)cc32)c1`, the Kd in assay [1] was determined as 6.2 µM; in assay [3] it was 3.4 µM.

For `Nc1ccc2c(c1)sc(=O)n2CC(=O)c1ccc2ccccc2c1`, the Kd in assay [1] is 4.9 µM; in assay [3], above 200 µM.

On to `COc1ccc2oc(=O)n(CC(=O)c3c[nH]c4ccccc34)c2c1`, for which the Kd is 7.2 µM in assay [1], 36.4 µM in assay [2] and 20.3 µM in assay [3].

`COc1cccc(C(=O)Cn2c(=O)oc3ccccc32)c1`: the Kd was determined as 4.9 µM in assay [1] and 5.8 µM in assay [2].

For orientation: Kd means the free concentration of one partner at which half of the binding sites on the other are occupied at equilibrium, for simple one-to-one binding.
